Experimental data reported in ChEMBL document CHEMBL4622923, “Discovery of 4-Phenylpiperidine-2-Carboxamide Analogues as Serotonin 5-HT2C Receptor-Positive Allosteric Modulators with Enhanced Drug-like Properties” (J Med Chem, 2020).

Tests used:
[1] = biological target: D(2) dopamine receptor (Homo sapiens) (UniProt P14416); assay: Displacement of [3H]-N-methylspiperone from human dopamine D2 receptor at 10 uM incubated for 90 mins under dark condition by scintillation counting analysis relative to control
Sequence of D(2) dopamine receptor (Homo sapiens) (P14416 whole entry): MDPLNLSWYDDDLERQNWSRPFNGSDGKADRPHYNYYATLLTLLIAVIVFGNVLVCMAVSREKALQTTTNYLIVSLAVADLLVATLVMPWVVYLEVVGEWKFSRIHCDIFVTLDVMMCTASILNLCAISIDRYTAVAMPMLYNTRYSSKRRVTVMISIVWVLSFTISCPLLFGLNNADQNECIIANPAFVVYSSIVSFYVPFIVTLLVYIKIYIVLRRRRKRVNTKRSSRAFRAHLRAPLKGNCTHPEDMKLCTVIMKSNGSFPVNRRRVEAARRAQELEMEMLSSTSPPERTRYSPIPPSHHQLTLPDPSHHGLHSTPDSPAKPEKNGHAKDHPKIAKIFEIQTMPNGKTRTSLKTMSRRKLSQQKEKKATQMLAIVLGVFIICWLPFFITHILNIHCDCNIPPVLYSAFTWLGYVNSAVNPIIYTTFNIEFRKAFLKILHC

[2] = biological target: D(1A) dopamine receptor (Homo sapiens) (UniProt P21728); assay: Displacement of [3H]-SCH23390 from human dopamine D1 receptor transiently expressed in HEKT cell membranes at 10 uM incubated for 90 mins under dark condition by scintillation counting analysis relative to control
Sequence of D(1A) dopamine receptor (Homo sapiens) (P21728 whole entry): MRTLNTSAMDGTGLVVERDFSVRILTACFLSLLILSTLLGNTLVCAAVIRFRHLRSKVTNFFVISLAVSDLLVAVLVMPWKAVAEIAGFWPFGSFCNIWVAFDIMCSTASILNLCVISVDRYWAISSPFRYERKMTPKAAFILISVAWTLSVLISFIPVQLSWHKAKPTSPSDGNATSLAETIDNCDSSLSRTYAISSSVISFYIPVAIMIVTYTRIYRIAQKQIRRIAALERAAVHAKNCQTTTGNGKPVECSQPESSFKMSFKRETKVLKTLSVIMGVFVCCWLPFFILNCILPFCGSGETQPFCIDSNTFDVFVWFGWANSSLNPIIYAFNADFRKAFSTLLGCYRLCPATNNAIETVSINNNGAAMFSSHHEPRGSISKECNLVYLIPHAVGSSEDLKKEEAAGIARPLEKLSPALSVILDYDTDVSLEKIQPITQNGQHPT

[3] = biological target: T1, 5-hydroxytryptamine receptor 2C (Homo sapiens) (UniProt P28335); assay: Displacement of [3H]-mesulergine from human 5HT2C expressed in HEKT cell membranes at 10 uM incubated for 90 mins under dark condition by scintillation counting analysis relative to control
T1 sequence (whole entry): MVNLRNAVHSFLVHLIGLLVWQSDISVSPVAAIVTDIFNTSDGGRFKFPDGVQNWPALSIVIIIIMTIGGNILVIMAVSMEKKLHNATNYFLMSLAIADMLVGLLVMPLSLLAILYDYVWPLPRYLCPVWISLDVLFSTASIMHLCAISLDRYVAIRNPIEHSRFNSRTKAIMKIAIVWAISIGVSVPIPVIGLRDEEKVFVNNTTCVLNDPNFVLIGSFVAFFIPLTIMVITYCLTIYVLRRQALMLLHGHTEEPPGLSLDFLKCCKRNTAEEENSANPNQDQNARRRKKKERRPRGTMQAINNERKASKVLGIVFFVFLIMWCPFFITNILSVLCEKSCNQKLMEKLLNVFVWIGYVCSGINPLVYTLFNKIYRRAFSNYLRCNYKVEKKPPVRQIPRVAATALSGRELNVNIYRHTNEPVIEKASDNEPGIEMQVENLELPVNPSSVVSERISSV

[4] = biological target: Alpha-2A adrenergic receptor (Homo sapiens) (UniProt P08913); assay: Displacement of [3H]-rauwolscine from human adrenergic alpha2A receptor transiently expressed in HEKT cell membranes at 10 uM incubated for 90 mins under dark condition by scintillation counting analysis relative to control
Sequence of Alpha-2A adrenergic receptor (Homo sapiens) (P08913 whole entry): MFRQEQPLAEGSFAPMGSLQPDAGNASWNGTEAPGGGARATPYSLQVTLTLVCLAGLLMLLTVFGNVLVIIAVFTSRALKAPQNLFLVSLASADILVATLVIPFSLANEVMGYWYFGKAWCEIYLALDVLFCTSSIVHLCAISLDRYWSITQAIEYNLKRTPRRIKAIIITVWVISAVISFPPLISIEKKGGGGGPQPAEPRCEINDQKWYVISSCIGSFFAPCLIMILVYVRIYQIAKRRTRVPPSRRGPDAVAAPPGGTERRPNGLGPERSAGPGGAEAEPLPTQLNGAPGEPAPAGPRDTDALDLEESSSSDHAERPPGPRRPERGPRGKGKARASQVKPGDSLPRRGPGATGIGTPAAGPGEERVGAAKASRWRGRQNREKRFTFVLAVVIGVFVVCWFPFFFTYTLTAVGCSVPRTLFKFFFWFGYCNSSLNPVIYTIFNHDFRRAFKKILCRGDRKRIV

[5] = biological target: 5-hydroxytryptamine receptor 1B (Homo sapiens) (UniProt P28222); assay: Displacement of [3H]-GR125743 from human 5HT1B stably expressed in HEK cell membranes at 10 uM incubated for 90 mins under dark condition by scintillation counting analysis relative to control
Sequence of 5-hydroxytryptamine receptor 1B (Homo sapiens) (P28222 whole entry): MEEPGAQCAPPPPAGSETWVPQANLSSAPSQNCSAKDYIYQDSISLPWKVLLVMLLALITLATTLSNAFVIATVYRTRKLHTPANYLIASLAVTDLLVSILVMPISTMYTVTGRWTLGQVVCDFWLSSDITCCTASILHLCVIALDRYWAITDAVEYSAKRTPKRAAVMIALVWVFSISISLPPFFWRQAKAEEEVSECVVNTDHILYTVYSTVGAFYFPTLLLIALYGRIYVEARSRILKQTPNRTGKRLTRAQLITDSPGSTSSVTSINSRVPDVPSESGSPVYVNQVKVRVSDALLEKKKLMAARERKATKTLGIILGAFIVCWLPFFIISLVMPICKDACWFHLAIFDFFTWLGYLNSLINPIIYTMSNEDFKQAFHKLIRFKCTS

[6] = biological target: Alpha-1D adrenergic receptor (Homo sapiens) (UniProt P25100); assay: Displacement of [3H]-prazosin from human adrenergic alpha1D receptor at 10 uM incubated for 90 mins under dark condition by scintillation counting analysis relative to control
Sequence of Alpha-1D adrenergic receptor (Homo sapiens) (P25100 whole entry): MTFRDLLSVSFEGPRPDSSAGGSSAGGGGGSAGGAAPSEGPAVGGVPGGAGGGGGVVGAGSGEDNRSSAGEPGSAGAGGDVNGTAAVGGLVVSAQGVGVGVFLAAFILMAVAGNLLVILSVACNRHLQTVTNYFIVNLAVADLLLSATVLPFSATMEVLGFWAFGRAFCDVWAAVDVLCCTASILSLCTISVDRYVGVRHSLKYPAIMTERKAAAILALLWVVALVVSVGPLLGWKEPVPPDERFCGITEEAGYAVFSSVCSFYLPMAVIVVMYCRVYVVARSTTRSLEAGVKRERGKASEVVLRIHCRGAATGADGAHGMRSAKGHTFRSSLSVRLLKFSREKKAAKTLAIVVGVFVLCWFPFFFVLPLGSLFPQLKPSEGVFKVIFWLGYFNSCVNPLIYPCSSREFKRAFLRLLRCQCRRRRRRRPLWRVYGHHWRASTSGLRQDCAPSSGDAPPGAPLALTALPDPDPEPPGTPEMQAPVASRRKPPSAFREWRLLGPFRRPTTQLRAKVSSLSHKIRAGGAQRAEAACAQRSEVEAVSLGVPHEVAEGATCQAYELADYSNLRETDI

[7] = Half life in rat liver microsomes at 10 uM in presence of NADPH; type: ADME, Microsome
CYP2C9 = CYP2C9 (Homo sapiens, UniProt P11712); assay: Inhibition of CYP2C9 (unknown origin) at 10 uM relative to control; type: ADME
Sequence of CYP2C9 (P11712 whole entry, canonical isoform): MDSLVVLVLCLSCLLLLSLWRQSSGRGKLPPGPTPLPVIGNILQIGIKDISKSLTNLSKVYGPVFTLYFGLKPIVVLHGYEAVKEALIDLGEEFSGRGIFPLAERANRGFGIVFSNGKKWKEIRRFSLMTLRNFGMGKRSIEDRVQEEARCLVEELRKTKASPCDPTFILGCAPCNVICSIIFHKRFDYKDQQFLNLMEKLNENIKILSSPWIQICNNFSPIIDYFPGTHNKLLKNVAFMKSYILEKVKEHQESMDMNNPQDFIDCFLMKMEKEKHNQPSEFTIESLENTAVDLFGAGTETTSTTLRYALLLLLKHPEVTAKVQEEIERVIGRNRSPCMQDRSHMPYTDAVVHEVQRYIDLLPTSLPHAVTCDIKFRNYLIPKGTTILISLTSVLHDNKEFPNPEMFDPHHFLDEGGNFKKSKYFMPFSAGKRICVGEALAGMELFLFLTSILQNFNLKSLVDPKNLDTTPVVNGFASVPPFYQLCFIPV
How it was run: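 Each CYP isoform inhibition assay run with test compound at 10 µM; reported as percent inhibition.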

[8] = Half life in Sprague-Dawley rat at 20 mg/kg, po; type: ADME, organism-based; settings: in vivo
How it was run: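 Male Sprague-Dawley rats (200–250 g, n = 3/group) dosed orally at 20 mg/kg in 10% DMSO:90% HP-β-CD. Retro-orbital blood sampled at 0.25, 0.5, 1, 2, 4, 8 and 24 h post-dose; plasma analysed externally. Noncompartmental analysis: λ from least-squares terminal log-linear slope, t1/2 = 0.693/λ; mean ± SEM.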

[9] = Volume of distribution at steady state in Sprague-Dawley rat at 20 mg/kg, po; type: ADME, organism-based; settings: in vivo
How it was run: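 Male Sprague-Dawley rats, 200–250 g, n = 3/group, randomly assigned; dosed 10 mg/kg iv or 20 mg/kg po in 10% DMSO:90% HP-β-CD. Retro-orbital blood sampled predose and 0.08 (iv only), 0.25, 0.5, 1, 2, 4, 8, 24 h. Noncompartmental analysis; Cmax read directly from plasma concentration–time plot; mean ± SEM.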

[10] = AUC (0 to infinity) in Sprague-Dawley rat at 20 mg/kg, po; type: ADME, organism-based; design: dose 20 mg/kg, time infinity, route oral; settings: in vivo
[11] = Ratio of drug level in brain to plasma in Sprague-Dawley rat at 10 mg/kg, iv after 0.25 hrs; type: ADME, organism-based
How it was run: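 Male Sprague-Dawley rats, n = 3/group, given 10 mg/kg iv in 10% DMSO:90% HP-β-CD. Brain and plasma collected at 0.25 and 1 h after dosing. Brain concentration (ng/g) divided by plasma concentration (ng/mL); mean ± SEM.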

5-HT2A receptor = 5-HT2A receptor (Homo sapiens, UniProt P28223); assay: Positive allosteric modulation of human 5HT2AR expressed in CHO cells assessed as increase in 5-HT induced intracellular calcium release at 1 nM preincubated for 15 mins followed by 5-HT addition and measured at 1 secs interval for 360 secs by calcium 4 dye based FLIPR assay relative to 5-HT; type: cell-based; settings: CHO cells expressing human 5HT2AR
Sequence of 5-HT2A receptor (P28223 whole entry): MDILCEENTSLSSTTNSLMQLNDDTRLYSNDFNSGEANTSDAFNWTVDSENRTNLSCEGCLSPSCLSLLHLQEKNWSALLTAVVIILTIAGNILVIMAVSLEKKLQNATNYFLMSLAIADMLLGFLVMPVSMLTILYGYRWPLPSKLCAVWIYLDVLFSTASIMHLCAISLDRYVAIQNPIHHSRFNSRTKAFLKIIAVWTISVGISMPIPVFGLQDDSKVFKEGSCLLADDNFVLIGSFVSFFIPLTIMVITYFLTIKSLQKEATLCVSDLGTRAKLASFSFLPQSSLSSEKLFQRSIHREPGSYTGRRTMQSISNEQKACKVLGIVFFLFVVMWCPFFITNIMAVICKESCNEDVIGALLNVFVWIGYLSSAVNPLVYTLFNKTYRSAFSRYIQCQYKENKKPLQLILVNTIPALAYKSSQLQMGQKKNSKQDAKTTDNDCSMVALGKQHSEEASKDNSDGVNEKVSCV
How it was run: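 CHO cells stably expressing human 5-HT2AR, serum-starved 3 h, then loaded with Calcium 4 dye plus 2.5 mM probenecid in HBSS (no Ca/Mg, pH 7.4) for 60 min at 37°C and 15 min at room temperature. Test compound added 15 min before 5-HT (10 pM-10 μM). FLIPR fluorescence read every 1 s for 360 s after 5-HT. Emax from 4-parameter fit, normalized to 5-HT maximum.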

SMILES: O=C(NC[C@H](O)CO)[C@@H]1C[C@H](c2ccccc2)CCN1 (mixture of isomers)
- inhibition [1]: 7.5%
- inhibition [2]: 9.7%
- inhibition [3]: 26.9%
- inhibition [4]: -7.6%
- inhibition [5]: 12.3%
- inhibition [6]: -4.8%
- t1/2 [7]: > 4 h
- inhibition at 10 µM (CYP2C9): 0%
- t1/2 [8]: 4.4 h
- Vdss [9]: 70.6 L/kg
- AUC [10]: 2244.7 ng·h/mL
- BPR [11]: 0.07
- Emax at 0.1 h, 0.001 µM (5-HT2A receptor): 103%
